From ChEMBL document CHEMBL1146223, “Synthesis, monoamine transporter binding, properties, and functional monoamine uptake activity of 3beta-[4-methylphenyl and 4-chlorophenyl]-2 beta-[5-(substituted phenyl)thiazol-2-yl]tropanes” (J Med Chem, 2007)

How the values were obtained:
[1] = target: Sodium-dependent dopamine transporter (Homo sapiens, UniProt Q01959); experiment: Displacement of [125I]RTI-55 from human DAT expressed in HEK cells after 90 mins; type: cell-based, HEK293
Summary of the method: (§1)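 Competition binding on human DAT or SERT stably expressed in HEK293 cells, using the nonselective radioligand [¹²⁵I]RTI-55.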

[2] = target: T1, Sodium-dependent serotonin transporter (Homo sapiens, UniProt P31645); experiment: Displacement of [125I]RTI-55 from human SERT expressed in HEK cells after 90 mins; type: cell-based, HEK293; summary of the method: as §1
T1 sequence (P31645 whole entry): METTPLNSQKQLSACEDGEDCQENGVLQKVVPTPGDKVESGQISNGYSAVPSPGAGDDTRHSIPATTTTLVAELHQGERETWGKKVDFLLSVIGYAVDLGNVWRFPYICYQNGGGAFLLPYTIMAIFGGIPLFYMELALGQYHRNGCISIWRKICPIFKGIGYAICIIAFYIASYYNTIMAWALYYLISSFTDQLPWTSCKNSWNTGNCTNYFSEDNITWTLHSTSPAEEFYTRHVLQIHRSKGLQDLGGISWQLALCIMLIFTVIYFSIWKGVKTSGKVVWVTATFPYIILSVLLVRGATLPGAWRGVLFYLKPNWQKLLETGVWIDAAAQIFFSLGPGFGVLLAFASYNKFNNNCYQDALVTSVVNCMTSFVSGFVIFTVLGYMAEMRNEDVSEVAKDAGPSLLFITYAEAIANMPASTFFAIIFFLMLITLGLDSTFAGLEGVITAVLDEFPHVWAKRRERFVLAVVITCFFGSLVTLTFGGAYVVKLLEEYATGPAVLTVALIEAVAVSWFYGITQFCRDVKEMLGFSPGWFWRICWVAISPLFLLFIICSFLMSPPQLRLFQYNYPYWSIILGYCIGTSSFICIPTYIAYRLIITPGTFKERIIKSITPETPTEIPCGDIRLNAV

[3] = target: T1, Sodium-dependent serotonin transporter; experiment: Inhibition of human SERT in HEK cells assessed as [3H]serotonin reuptake; type: functional, cell-based, HEK293
Summary of the method: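 Human SERT stably expressed in HEK293 cells; the compound's block of radiolabelled serotonin reuptake was measured in these cells.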

[4] = target: Norepinephrine transporter (Rattus norvegicus, UniProt Q9WTR4); experiment: Displacement of [3H]nisoxetine from NET in Sprague-Dawley rat brain; type: tissue-based
Sequence of Norepinephrine transporter (Q9WTR4 whole entry): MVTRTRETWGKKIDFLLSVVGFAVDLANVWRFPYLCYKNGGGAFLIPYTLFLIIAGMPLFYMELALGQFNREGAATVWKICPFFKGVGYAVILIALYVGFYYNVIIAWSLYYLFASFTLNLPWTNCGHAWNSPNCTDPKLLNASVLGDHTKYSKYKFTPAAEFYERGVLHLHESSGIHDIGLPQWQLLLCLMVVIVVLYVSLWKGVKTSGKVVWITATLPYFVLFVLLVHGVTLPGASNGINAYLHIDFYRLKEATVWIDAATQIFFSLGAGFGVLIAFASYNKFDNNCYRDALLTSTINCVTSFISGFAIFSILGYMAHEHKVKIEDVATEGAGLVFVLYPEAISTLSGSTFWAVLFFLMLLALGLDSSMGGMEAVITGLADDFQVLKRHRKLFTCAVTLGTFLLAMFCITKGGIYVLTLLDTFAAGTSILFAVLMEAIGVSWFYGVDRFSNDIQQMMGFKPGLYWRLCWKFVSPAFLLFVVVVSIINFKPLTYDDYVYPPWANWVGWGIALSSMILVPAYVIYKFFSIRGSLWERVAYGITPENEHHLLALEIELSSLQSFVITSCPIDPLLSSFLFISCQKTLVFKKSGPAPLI
Summary of the method: (§2)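 Male Sprague-Dawley rats (200-250 g); striata, midbrain or frontal cortex tissue used for competition binding. Final radioligand concentrations were 0.5 nM for DAT, 0.2 nM [³H]paroxetine for SERT and 0.5 nM [³H]nisoxetine for NET.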

[5] = target: Sodium-dependent dopamine transporter (Rattus norvegicus, UniProt P23977); experiment: Displacement of [3H]WIN-35428 from DAT in Sprague-Dawley rat brain; type: tissue-based; summary of the method: as §2
Sequence of Sodium-dependent dopamine transporter (Rattus norvegicus, UniProt P23977) (P23977 whole entry): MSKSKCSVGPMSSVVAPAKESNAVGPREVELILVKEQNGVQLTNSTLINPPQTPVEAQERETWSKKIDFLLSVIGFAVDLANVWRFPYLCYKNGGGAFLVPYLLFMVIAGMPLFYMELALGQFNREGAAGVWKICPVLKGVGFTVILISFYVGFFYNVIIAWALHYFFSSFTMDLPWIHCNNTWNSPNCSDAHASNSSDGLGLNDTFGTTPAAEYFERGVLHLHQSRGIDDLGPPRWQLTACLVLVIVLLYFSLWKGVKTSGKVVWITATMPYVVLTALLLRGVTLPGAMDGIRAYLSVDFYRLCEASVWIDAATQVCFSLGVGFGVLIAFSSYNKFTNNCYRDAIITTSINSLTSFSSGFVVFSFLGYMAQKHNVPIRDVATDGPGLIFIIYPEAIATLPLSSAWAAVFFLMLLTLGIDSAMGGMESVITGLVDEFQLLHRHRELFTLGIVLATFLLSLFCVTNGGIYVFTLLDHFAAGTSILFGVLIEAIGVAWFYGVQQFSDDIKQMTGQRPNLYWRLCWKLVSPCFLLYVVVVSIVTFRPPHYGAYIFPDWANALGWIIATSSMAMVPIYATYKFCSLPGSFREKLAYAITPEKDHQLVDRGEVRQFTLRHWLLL

[6] = target: Sodium-dependent serotonin transporter (Rattus norvegicus, UniProt P31652); experiment: Displacement of [3H]paroxetine from SERT in Sprague-Dawley rat brain; type: tissue-based; summary of the method: as §2
Sequence of Sodium-dependent serotonin transporter (Rattus norvegicus, UniProt P31652) (P31652 whole entry): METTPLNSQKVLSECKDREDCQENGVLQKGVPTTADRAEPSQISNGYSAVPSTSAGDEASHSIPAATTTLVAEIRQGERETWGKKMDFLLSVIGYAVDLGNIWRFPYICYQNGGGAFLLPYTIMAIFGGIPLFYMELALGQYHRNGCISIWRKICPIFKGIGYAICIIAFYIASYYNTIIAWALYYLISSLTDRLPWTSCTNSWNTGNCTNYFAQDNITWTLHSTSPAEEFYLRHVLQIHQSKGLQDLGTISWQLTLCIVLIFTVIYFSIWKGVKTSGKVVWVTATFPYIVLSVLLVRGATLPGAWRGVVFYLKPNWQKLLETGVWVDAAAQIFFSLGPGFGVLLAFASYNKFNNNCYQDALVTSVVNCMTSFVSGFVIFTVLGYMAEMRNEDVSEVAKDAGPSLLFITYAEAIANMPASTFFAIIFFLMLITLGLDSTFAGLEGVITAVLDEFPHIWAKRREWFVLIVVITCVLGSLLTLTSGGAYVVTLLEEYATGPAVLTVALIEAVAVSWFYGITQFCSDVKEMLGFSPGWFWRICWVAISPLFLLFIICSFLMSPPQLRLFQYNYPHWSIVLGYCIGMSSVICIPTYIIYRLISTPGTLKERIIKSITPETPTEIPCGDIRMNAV

[7] = target: T2, Sodium-dependent noradrenaline transporter (Homo sapiens, UniProt P23975); experiment: Inhibition of human NET in HEK cells assessed as [3H]norepinephrine reuptake; type: functional, cell-based, HEK293
T2 sequence (P23975 whole entry): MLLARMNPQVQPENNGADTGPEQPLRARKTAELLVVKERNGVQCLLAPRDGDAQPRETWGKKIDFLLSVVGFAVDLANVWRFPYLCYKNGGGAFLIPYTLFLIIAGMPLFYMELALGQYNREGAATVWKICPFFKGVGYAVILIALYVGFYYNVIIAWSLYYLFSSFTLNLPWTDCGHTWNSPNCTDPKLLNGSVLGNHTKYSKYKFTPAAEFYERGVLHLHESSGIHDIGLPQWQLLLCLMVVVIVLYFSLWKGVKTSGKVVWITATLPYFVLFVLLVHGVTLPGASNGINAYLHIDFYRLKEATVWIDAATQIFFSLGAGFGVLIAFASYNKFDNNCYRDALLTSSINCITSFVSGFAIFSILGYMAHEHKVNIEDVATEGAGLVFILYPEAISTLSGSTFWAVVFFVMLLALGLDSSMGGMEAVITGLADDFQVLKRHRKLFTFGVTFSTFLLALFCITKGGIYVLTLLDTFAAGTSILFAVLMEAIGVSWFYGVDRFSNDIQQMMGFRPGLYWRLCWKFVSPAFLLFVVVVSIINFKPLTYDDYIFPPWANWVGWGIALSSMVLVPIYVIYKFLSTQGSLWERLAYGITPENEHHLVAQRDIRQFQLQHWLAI

[8] = target: T2, Sodium-dependent noradrenaline transporter; experiment: Displacement of [125I]RTI-55 from human NET expressed in HEK cells after 90 mins; type: cell-based, HEK293

Sequence of Sodium-dependent dopamine transporter (Homo sapiens, UniProt Q01959) (Q01959 whole entry): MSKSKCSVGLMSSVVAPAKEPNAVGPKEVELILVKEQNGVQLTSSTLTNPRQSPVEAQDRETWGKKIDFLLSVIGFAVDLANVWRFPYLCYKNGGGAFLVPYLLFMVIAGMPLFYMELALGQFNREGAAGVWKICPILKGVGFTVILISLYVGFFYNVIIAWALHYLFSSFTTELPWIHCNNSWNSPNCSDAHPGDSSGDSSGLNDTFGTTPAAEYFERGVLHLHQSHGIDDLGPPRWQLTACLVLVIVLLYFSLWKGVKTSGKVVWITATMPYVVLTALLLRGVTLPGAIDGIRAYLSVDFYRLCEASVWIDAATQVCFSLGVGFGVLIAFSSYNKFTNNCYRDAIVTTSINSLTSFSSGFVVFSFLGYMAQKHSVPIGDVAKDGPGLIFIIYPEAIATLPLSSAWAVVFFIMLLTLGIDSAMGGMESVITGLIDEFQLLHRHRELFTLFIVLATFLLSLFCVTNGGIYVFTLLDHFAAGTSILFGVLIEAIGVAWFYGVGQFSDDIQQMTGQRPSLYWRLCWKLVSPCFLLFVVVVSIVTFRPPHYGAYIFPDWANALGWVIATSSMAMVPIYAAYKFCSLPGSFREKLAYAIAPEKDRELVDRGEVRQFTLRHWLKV

COc1ccc(-c2cnc([C@H]3[C@@H](c4ccc(C)cc4)C[C@@H]4CC[C@H]3N4C)s2)cc1OC
Ki [1]: 529 nM
Ki [2]: 7710 nM
IC50 [3]: > 10000 nM
Ki [4]: > 2000 nM
IC50 [5]: 83 nM
Ki [6]: > 2000 nM

Cc1ccc([C@H]2C[C@@H]3CC[C@H]([C@H]2c2ncc(-c4cccc(Br)c4)s2)N3C)cc1
Ki [1]: 12 nM
Ki [2]: 870 nM
IC50 [3]: 3860 nM
Ki [4]: > 2000 nM
IC50 [5]: 10 nM
Ki [6]: 312 nM

COc1ccc(-c2cnc([C@H]3[C@@H](c4ccc(C)cc4)C[C@@H]4CC[C@H]3N4C)s2)cc1
Ki [1]: 53 nM
IC50 [7]: 1810 nM
Ki [2]: 3670 nM
Ki [8]: 3630 nM
IC50 [3]: 6800 nM
Ki [4]: > 2000 nM
IC50 [5]: 15 nM
Ki [6]: > 2000 nM

CN1[C@H]2CC[C@@H]1[C@@H](c1ncc(-c3ccc(Cl)c(Cl)c3)s1)[C@@H](c1ccc(Cl)cc1)C2
Ki [1]: 66 nM
Ki [2]: 2710 nM
IC50 [3]: 5300 nM
Ki [4]: > 2000 nM
IC50 [5]: 440 nM
Ki [6]: 380 nM

Cc1ccc([C@H]2C[C@@H]3CC[C@H]([C@H]2c2ncc(-c4ccc(Cl)c(Cl)c4)s2)N3C)cc1
Ki [1]: 105 nM
IC50 [7]: 4000 nM
Ki [2]: 2940 nM
Ki [8]: > 6100 nM
IC50 [3]: 4400 nM
Ki [4]: > 2000 nM
IC50 [5]: 102 nM
Ki [6]: 190 nM

COC(=O)[C@H]1[C@@H](c2ccccc2)C[C@@H]2CC[C@H]1N2C [TROPARIL]
Ki [4]: 920 nM
IC50 [5]: 23 nM

Cc1ccc([C@H]2C[C@@H]3CC[C@H]([C@H]2c2ncc(-c4cccc([N+](=O)[O-])c4)s2)N3C)cc1
Ki [1]: 14 nM
Ki [2]: 580 nM
IC50 [3]: 2380 nM
Ki [4]: > 2000 nM
IC50 [5]: 4 nM
Ki [6]: 10000 nM

COc1ccc(-c2cnc([C@H]3[C@@H](c4ccc(Cl)cc4)C[C@@H]4CC[C@H]3N4C)s2)cc1
Ki [1]: 8.6 nM
Ki [2]: 5200 nM
IC50 [3]: 6700 nM
Ki [4]: > 2000 nM
IC50 [5]: 14 nM
Ki [6]: 800 nM

Cc1ccc([C@H]2C[C@@H]3CC[C@H]([C@H]2c2ncc(-c4ccc(Cl)cc4)s2)N3C)cc1
Ki [1]: 212 nM
Ki [2]: 1320 nM
IC50 [3]: 377 nM
Ki [4]: > 2000 nM
IC50 [5]: 22 nM
Ki [6]: 1110 nM

CN1[C@H]2CC[C@@H]1[C@@H](c1ncc(-c3cccc([N+](=O)[O-])c3)s1)[C@@H](c1ccc(Cl)cc1)C2
Ki [1]: 7.7 nM
Ki [2]: 740 nM
IC50 [3]: 1610 nM
Ki [4]: > 2000 nM
IC50 [5]: 5 nM
Ki [6]: 301 nM

CN1[C@H]2CC[C@@H]1[C@@H](c1ncc(-c3ccc([N+](=O)[O-])cc3)s1)[C@@H](c1ccc(Cl)cc1)C2
Ki [1]: 6.1 nM
Ki [2]: 1820 nM
IC50 [3]: 3600 nM
Ki [4]: > 2000 nM
IC50 [5]: 20 nM
Ki [6]: 980 nM

Cc1ccc([C@H]2C[C@@H]3CC[C@H]([C@H]2c2ncc(-c4ccc(Br)cc4)s2)N3C)cc1
Ki [1]: 130 nM
Ki [2]: 1870 nM
IC50 [3]: 1840 nM

Cc1ccc([C@H]2C[C@@H]3CC[C@H]([C@H]2c2ncc(-c4ccc(F)cc4)s2)N3C)cc1
Ki [1]: 61 nM
Ki [2]: 1720 nM
IC50 [3]: 3200 nM
Ki [4]: > 2000 nM
IC50 [5]: 12 nM
Ki [6]: 2240 nM

CN1[C@H]2CC[C@@H]1[C@@H](c1ncc(-c3ccc(Br)cc3)s1)[C@@H](c1ccc(Cl)cc1)C2
Ki [2]: 5700 nM
IC50 [3]: 8220 nM
Ki [4]: > 2000 nM
Ki [6]: 840 nM

CN1[C@H]2CC[C@@H]1[C@@H](c1ncc(-c3ccccc3)s1)[C@@H](c1ccc(Cl)cc1)C2
Ki [1]: 18 nM
IC50 [7]: 750 nM
Ki [2]: 2670 nM
Ki [8]: 1840 nM
IC50 [3]: 2710 nM
Ki [4]: 8560 nM
IC50 [5]: 5.7 nM
Ki [6]: > 2000 nM

CN1[C@H]2CC[C@@H]1[C@@H](c1ncc(-c3ccc(Cl)cc3)s1)[C@@H](c1ccc(Cl)cc1)C2
Ki [1]: 28 nM
Ki [2]: 2390 nM
IC50 [3]: 4400 nM
Ki [4]: > 2000 nM
IC50 [5]: 20 nM
Ki [6]: 903 nM

CN1[C@H]2CC[C@@H]1[C@@H](c1ncc(-c3cccc(Br)c3)s1)[C@@H](c1ccc(Cl)cc1)C2
Ki [1]: 39 nM
Ki [2]: 1500 nM
IC50 [3]: 4000 nM
Ki [4]: > 2000 nM
IC50 [5]: 18 nM
Ki [6]: 280 nM

COc1ccc(-c2cnc([C@H]3[C@@H](c4ccc(Cl)cc4)C[C@@H]4CC[C@H]3N4C)s2)cc1OC
Ki [1]: 234 nM
Ki [2]: 3590 nM
IC50 [3]: > 6800 nM
Ki [4]: > 2000 nM
IC50 [5]: 65 nM
Ki [6]: 1510 nM

CN1[C@H]2CC[C@@H]1[C@@H](c1ncc(-c3ccc(F)cc3)s1)[C@@H](c1ccc(Cl)cc1)C2
Ki [1]: 12 nM
Ki [2]: 653 nM
IC50 [3]: 1010 nM
Ki [4]: > 2000 nM
IC50 [5]: 6 nM
Ki [6]: 371 nM

Cc1ccc([C@H]2C[C@@H]3CC[C@H]([C@H]2c2ncc(-c4ccc([N+](=O)[O-])cc4)s2)N3C)cc1
Ki [1]: 140 nM
Ki [2]: 1640 nM
IC50 [3]: 3170 nM
Ki [4]: > 2000 nM
IC50 [5]: 41 nM
Ki [6]: 1690 nM
